pEC50: −log10 of the molar value.
Legend:
[1] = molecular target: P23H rhodopsin fused with Renilla luciferase (Mus musculus, UniProt P15409, P23H); test: Rluc reporter assay in Hek293; type: cell-based; conditions: for Rluc assay Hek293 (RHO^P23H-Rluc) Efficacy: DMSO = 0%, 1 mM Evans Blue = -100%; for pEC50: read-out: Rluc assay Hek293 (RHO^P23H-Rluc) EC50, 24 h treatment, dose response
[2] = test system: WT rhodopsin fused with Renilla luciferase; test: Rluc reporter counter assay in Hek293; type: cell-based, mouse; conditions: DMSO = 0%, 1 mM Evans Blue = -100%; NA = no dose response effect
Method in brief: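 HEK293 cells stably expressing WT rhodopsin–Rluc, run as the HTS reporter assay: cells spun 300 × g 30 s, cultured overnight at 37 °C, 5% CO2; test compound in DMSO pin-transferred. ViviREN (50 μM solution in PBS) added, 1 h dim light, room temperature; luminescence read. Score = (RLU_compound − RLU_DMSO)/(RLU_DMSO − RLU_Evans Blue) ×100; 10 μM triplicates and dose-response.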

[3] = molecular target: T1, P23H rhodopsin (Mus musculus, UniProt P15409, P23H); test: Image-based; type: cell-based; conditions: for Image-based assay NIH3T3 (RHO^P23H/GFP) Efficacy: DMSO = 0%, secondary antibody only = -100%; for pEC50: read-out: Image-based assay NIH3T3 (RHO^P23H/GFP) EC50, 24 h treatment, 8-10 doses
[4] = molecular target: T1, P23H rhodopsin; test: Rhodopsin dot blot of NIH3T3; type: cell-based; conditions: NIH3T3(RHO^P23H/GFP) cells, 10 μM, 24 h, vs DMSO control
Method in brief: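 NIH3T3(RHO^P23H/GFP) cells were seeded at 2.5 × 10⁴/well in 96-well plates, attached 4 h, then given medium with 2× test compound to reach 10 μM final for 24 h. Cells were PBS-washed and lysed in RIPA with protease inhibitors plus 6 s sonication. Of each well's lysate, 90% was dotted on nitrocellulose, air-dried and probed with 0.1 μg/mL HRP-1D4. Densitometry was normalized to DMSO.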

[5] = test system: RHO transcripts; test: qPCR of RHO transcripts in NIH3T3; type: cell-based, mouse; conditions: 10 μM; for Rho mRNA level (qPCR): NIH3T3(RHO^P23H/GFP) cells, vs DMSO control; for Rho mRNA level (qPCR) / WT and P23H rhodopsin transcripts in comparison to DMSO control: 24 h
Method in brief: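 NIH3T3 cells stably expressing WT or P23H rhodopsin (GFP lines) were seeded in 24-well plates at 2.5×10⁵ cells/well and cultured overnight at 37 °C, 5% CO₂. They were then exposed to test compound in culture medium for 24 h. RNA was precipitated by centrifugation at 12,000×g for 10 min at 4 °C, washed with 75% ethanol, air-dried and dissolved in nuclease-free water before qPCR.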

[6] = molecular target: T1, P23H rhodopsin; test: Non-radioactive pulse-chase assay in NIH3T3; type: cell-based; conditions: 10 μM; for Rate of Rho^P23H degradation (Pulse-chase): NIH3T3(RHO^P23H/GFP) cells, 24 h chase, vs DMSO control
Method in brief: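 Non-radioactive pulse-chase. Cells (3 × 10⁵/well, 24-well) were grown overnight, starved in Met-free DMEM for 1 h, then pulsed with 50 μM L-AHA for 4 h (50 μM Met as negative control). Chase was 24 h in DMEM with 2 mM Met ± 10 μM test compound. Lysates (200 μg) were clicked with 5 μM BTN-sDIBO for 1 h at 37 °C, immunoprecipitated with 1D4, eluted at pH 2.8, dot-blotted and probed with HRP-streptavidin. Values normalized to DMSO on the same membrane; N=3, unpaired two-tailed t-test.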

[7] = test system: rhodopsin mutants (T4R, P23H, P53R, C110Y, D190N, P267L); type: cell-based, mouse; conditions: U2OS cells; T4R, P23H, P53R, C110Y, D190N, P267L mutants
Method in brief: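 U2OS stable lines expressed WT or mutant mouse rhodopsin fused to Venus. Cells were transfected with pcDNA3.1 Zeo constructs, kept 48 h in DMEM/10% FBS, then selected with 400 μg/mL Zeocin. Stable cells were treated with test compound at 10 μM and immunostained for rhodopsin.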

[8] = both NIH3T3(RHO^P23H/GFP) and NIH3T3(RHO^WT/GFP) cells

CCC(C)(O)C(O)C(=O)O (stereo not drawn) [CL-008]
Rluc assay Hek293 (RHO^P23H-Rluc) Efficacy [1]: −89.5%
pEC50 [1]: 6.03
Rluc assay Hek293 (RHO^WT-Rluc) Efficacy [2]: −52.7%
Image-based assay NIH3T3 (RHO^P23H/GFP) Efficacy [3]: −70.1%
pEC50 [3]: 5.80
Rho protein level (Dot blot) [4]: Down
Rho mRNA level (qPCR) [5]: Down
WT and P23H rhodopsin transcripts in comparison to DMSO control [5, 8]: reduced non-selectively
Rate of Rho^P23H degradation (Pulse-chase) [6]: No Change

CC(=O)OC(CC(=O)O)C[N+](C)(C)C (stereo not drawn) [CL-002]
Rluc assay Hek293 (RHO^P23H-Rluc) Efficacy [1]: −86.1%
pEC50 [1]: 5.70
Rluc assay Hek293 (RHO^WT-Rluc) Efficacy [2]: −62.0%
Image-based assay NIH3T3 (RHO^P23H/GFP) Efficacy [3]: −61.0%
pEC50 [3]: 5.80
Rho protein level (Dot blot) [4]: Down
Rho mRNA level (qPCR) [5]: Down
WT and P23H rhodopsin transcripts in comparison to DMSO control [5, 8]: reduced non-selectively
BTN-AHA labeled P23H rhodopsin at 24 h of chase in comparison to DMSO control [6]: significantly reduced
Immunofluorescence intensities of rhodopsin mutants [7]: reduced

O=[N+]([O-])c1ccc(Cl)c([N+](=O)[O-])c1 [CL-006]
Rluc assay Hek293 (RHO^P23H-Rluc) Efficacy [1]: −66.2%
pEC50 [1]: 5.77
Rluc assay Hek293 (RHO^WT-Rluc) Efficacy [2]: −42.9%
Image-based assay NIH3T3 (RHO^P23H/GFP) Efficacy [3]: −76.4%
pEC50 [3]: 5.66
Rho protein level (Dot blot) [4]: Down
Rho mRNA level (qPCR) [5]: Down
WT and P23H rhodopsin transcripts in comparison to DMSO control [5, 8]: reduced non-selectively
Rate of Rho^P23H degradation (Pulse-chase) [6]: No Change

NCC(=O)COP(=O)(O)O [CL-005]
Rluc assay Hek293 (RHO^P23H-Rluc) Efficacy [1]: −78.2%
pEC50 [1]: 5.18
Rluc assay Hek293 (RHO^WT-Rluc) Efficacy [2]: −57.9%
Image-based assay NIH3T3 (RHO^P23H/GFP) Efficacy [3]: −72.7%
pEC50 [3]: 5.89
Rho protein level (Dot blot) [4]: Down
Increase of rhodopsin transcripts compared to DMSO control [5, 8]: up to 2 fold
BTN-AHA labeled P23H rhodopsin at 24 h of chase in comparison to DMSO control [6]: significantly reduced
Immunofluorescence intensities of rhodopsin mutants [7]: reduced

CCn1cnc2c(N)ncnc21 [CL-007]
Rluc assay Hek293 (RHO^P23H-Rluc) Efficacy [1]: −72.5%
pEC50 [1]: 4.89
Rluc assay Hek293 (RHO^WT-Rluc) Efficacy [2]: −51.7%
Image-based assay NIH3T3 (RHO^P23H/GFP) Efficacy [3]: −72.7%
pEC50 [3]: 5.54
Rho protein level (Dot blot) [4]: Down
Rho mRNA level (qPCR) [5]: Down
WT and P23H rhodopsin transcripts in comparison to DMSO control [5, 8]: reduced non-selectively
BTN-AHA labeled P23H rhodopsin at 24 h of chase in comparison to DMSO control [6]: significantly reduced
Immunofluorescence intensities of rhodopsin mutants [7]: reduced

O=C(O)C1=CC=CC(O)C1O (stereo not drawn) [CL-003]
Rluc assay Hek293 (RHO^P23H-Rluc) Efficacy [1]: −65.3%
pEC50 [1]: 6.05
Rluc assay Hek293 (RHO^WT-Rluc) Efficacy [2]: −37.7%
Image-based assay NIH3T3 (RHO^P23H/GFP) Efficacy [3]: −46.1%
pEC50 [3]: 6.22
Rho protein level (Dot blot) [4]: Down
Rho mRNA level (qPCR) [5]: Down
WT and P23H rhodopsin transcripts in comparison to DMSO control [5, 8]: reduced non-selectively
Rate of Rho^P23H degradation (Pulse-chase) [6]: No Change

CC(O)CN (stereo not drawn) [CL-004]
Rluc assay Hek293 (RHO^P23H-Rluc) Efficacy [1]: −68.6%
pEC50 [1]: 5.80
Rluc assay Hek293 (RHO^WT-Rluc) Efficacy [2]: −45.5%
Image-based assay NIH3T3 (RHO^P23H/GFP) Efficacy [3]: −70.7%
pEC50 [3]: 6.33
Rho protein level (Dot blot) [4]: Down
Rho mRNA level (qPCR) [5]: Down
WT and P23H rhodopsin transcripts in comparison to DMSO control [5, 8]: reduced non-selectively
Rate of Rho^P23H degradation (Pulse-chase) [6]: No Change

CC(=O)OC(CC(=O)[O-])C[N+](C)(C)C (stereo not drawn) [CL-001]
Rluc assay Hek293 (RHO^P23H-Rluc) Efficacy [1]: −69.4%
pEC50 [1]: 5.96
Rluc assay Hek293 (RHO^WT-Rluc) Efficacy [2]: −44.3%
Image-based assay NIH3T3 (RHO^P23H/GFP) Efficacy [3]: −83.6%
pEC50 [3]: 5.68
Rho protein level (Dot blot) [4]: Down
Rho mRNA level (qPCR) [5]: Down
WT and P23H rhodopsin transcripts in comparison to DMSO control [5, 8]: reduced non-selectively
BTN-AHA labeled P23H rhodopsin at 24 h of chase in comparison to DMSO control [6]: significantly reduced
Immunofluorescence intensities of rhodopsin mutants [7]: reduced

— PMC7688577 (FASEB journal : official publication of the Federation of …, 2020)
